Assay results taken from ChEMBL document CHEMBL1150167, “Sesquiterpenes from Ferula penninervis” (2002).

What was measured:
Assay type in all cases: functional
[1] = Inhibition of lipopolysaccharide IL1-beta production in human PMNC at 0.3 ug/mL by ELISA
Summary of the method: (§1)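 Cytokine (IL-1β, IL-2, IL-4, TNF) concentrations were measured directly by ELISA in the culture supernatants. The paper attributes the cytokines to macrophages in the culture.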

[2] = Inhibition of lipopolysaccharide IL2 production in human PMNC at 0.3 ug/mL by ELISA; summary of the method: as §1
[3] = Inhibition of lipopolysaccharide IL4 production in human PMNC at 0.3 ug/mL by ELISA; summary of the method: as §1
[4] = Inhibition of lipopolysaccharide TNFalpha production in human PMNC at 0.3 ug/mL by ELISA; summary of the method: as §1

`C[C@]12C=CC(=O)C=C1CC[C@@H]1[C@@H]2[C@@H](O)C[C@@]2(C)[C@H]1CC[C@]2(O)C(=O)CO` [PREDNISOLONE] gave an inhibition at 0.3 µg/mL [1] of 24.8%, an inhibition at 0.3 µg/mL [2] of 30.6% and an inhibition at 0.3 µg/mL [3] of 40.7%. The inhibition at 0.3 µg/mL [4] was 47.9%.
